{
  "source": "ChEMBL document CHEMBL4007430",
  "about": "“Synthesis and Cytostatic and Antiviral Profiling of Thieno-Fused 7-Deazapurine Ribonucleosides” (J Med Chem, 2017)",
  "key": {"BJ": {"test_system": "BJ", "assay": "Cytotoxicity against human BJ cells assessed as cell growth inhibition after 72 hrs by MTS assay", "assay_type": "cell-based", "procedure,_shortened": "(§1)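 Cells were exposed to compound for 3 days, then stained with MTS as a quantitative metabolic read-out. IC50 is the concentration that inhibits cell growth by 50%.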"}, "MRC5": {"test_system": "MRC5", "assay": "Cytotoxicity against human MRC5 cells assessed as cell growth inhibition after 72 hrs by MTS assay", "assay_type": "cell-based", "conditions": "MRC5, 72 h", "procedure,_shortened": "as §1"}, "[1]": {"assay": "Cytotoxicity against mrp-1/mdr-1 overexpressing human CEM-DNR-bulk cells assessed as cell growth inhibition after 72 hrs by MTS assay", "assay_type": "functional, cell-based", "procedure,_shortened": "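Cells were exposed to compound for 3 days, then stained with MTS as a quantitative metabolic read-out.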"}, "HCT-116 [2]": {"test_system": "HCT-116", "assay": "Cytotoxicity against human HCT116 cells assessed as cell growth inhibition after 72 hrs by MTS assay", "assay_type": "functional, cell-based", "conditions": "HCT-116, 72 h", "procedure,_shortened": "as §1"}, "HCT-116 [3]": {"test_system": "HCT-116", "assay": "Cytotoxicity against p53 deficient human HCT116 cells assessed as cell growth inhibition after 72 hrs by MTS assay", "assay_type": "functional, cell-based", "conditions": "HCT-116, 72 h", "procedure,_shortened": "as §1"}, "K562": {"test_system": "K562", "assay": "Cytotoxicity against human K562 cells assessed as cell growth inhibition after 72 hrs by MTS assay", "assay_type": "functional, cell-based", "conditions": "K562, 72 h", "procedure,_shortened": "as §1"}, "[4]": {"assay": "Cytotoxicity against human K562-TAX cells assessed as cell growth inhibition after 72 hrs by MTS assay", "assay_type": "functional, cell-based", "procedure,_shortened": "as §1"}, "U2OS": {"test_system": "U2OS", "assay": "Cytotoxicity against human U2OS cells assessed as cell growth inhibition after 72 hrs by MTS assay", "assay_type": "functional, cell-based"}, "HL-60": {"test_system": "HL-60", "assay": "Cytotoxicity against human HL60 cells assessed as reduction in cell viability after 72 hrs by XTT assay", "assay_type": "functional, cell-based", "conditions": "HL-60, 72 h", "procedure,_shortened": "(§2)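 Cells were incubated with compound for 3 days. Viability was then measured with the XTT tetrazolium assay.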"}, "HepG2": {"test_system": "HepG2", "assay": "Cytotoxicity against human HepG2 cells assessed as reduction in cell viability after 72 hrs by XTT assay", "assay_type": "functional, cell-based", "conditions": "HepG2, 72 h", "procedure,_shortened": "as §2"}, "HeLa S3": {"test_system": "HeLa S3", "assay": "Cytotoxicity against human HeLaS3 cells assessed as reduction in cell viability after 72 hrs by XTT assay", "assay_type": "functional, cell-based", "conditions": "HeLa S3, 72 h", "procedure,_shortened": "as §2"}, "A549": {"test_system": "A549", "assay": "Cytotoxicity against human A549 cells assessed as cell growth inhibition after 72 hrs by MTS assay", "assay_type": "functional, cell-based", "conditions": "A549, 72 h", "procedure,_shortened": "as §1"}, "Adenosine kinase [5]": {"target": "T1, Adenosine kinase (Homo sapiens, UniProt P55263)", "T1 sequence (P55263 whole entry)": "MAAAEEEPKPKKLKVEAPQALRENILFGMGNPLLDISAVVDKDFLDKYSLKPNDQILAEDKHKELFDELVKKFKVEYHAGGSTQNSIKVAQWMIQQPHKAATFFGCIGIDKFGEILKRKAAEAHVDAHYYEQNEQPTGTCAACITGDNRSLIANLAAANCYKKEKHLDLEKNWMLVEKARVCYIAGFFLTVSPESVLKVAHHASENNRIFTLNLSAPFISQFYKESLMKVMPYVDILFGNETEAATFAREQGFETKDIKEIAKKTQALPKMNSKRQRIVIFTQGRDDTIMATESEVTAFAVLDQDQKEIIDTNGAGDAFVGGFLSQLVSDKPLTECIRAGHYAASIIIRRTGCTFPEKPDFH", "assay": "Drug metabolism in human BJ cells assessed as ADK-mediated 4-(Methylsulfanyl)-8-(beta-D-ribofuranosyl)-8H-thieno[2, 3:4,5]-pyrrolo[2,3-d]pyrimidine-5-O-monophosphate Sodium Salt formation per 5 x10^5 cells at 1 umol/L after 1 hr by UPLC-MS/MS analysis", "assay_type": "ADME, cell-based", "conditions": "1 µM"}, "Adenosine kinase [6]": {"target": "T1, Adenosine kinase", "assay": "Drug metabolism in human HCT116 cells assessed as ADK-mediated 4-(Methylsulfanyl)-8-(beta-D-ribofuranosyl)-8H-thieno[2, 3:4,5]-pyrrolo[2,3-d]pyrimidine-5-O-monophosphate Sodium Salt formation per 5 x10^5 cells at 1 umol/L after 1 hr by UPLC-MS/MS analysis", "assay_type": "ADME, cell-based", "conditions": "1 µM"}, "Adenosine kinase [7]": {"target": "T1, Adenosine kinase", "assay": "Drug metabolism in human BJ cells assessed as ADK-mediated 4-(Methylsulfanyl)-8-(beta-D-ribofuranosyl)-8H-thieno[2, 3:4,5]-pyrrolo[2,3-d]pyrimidine-5-O-monophosphate Sodium Salt formation per 5 x10^5 cells at 1 umol/L after 3 hrs by UPLC-MS/MS analysis", "assay_type": "ADME, cell-based", "conditions": "1 µM"}, "Adenosine kinase [8]": {"target": "T1, Adenosine kinase", "assay": "Drug metabolism in human HCT116 cells assessed as ADK-mediated 4-(Methylsulfanyl)-8-(beta-D-ribofuranosyl)-8H-thieno[2, 3:4,5]-pyrrolo[2,3-d]pyrimidine-5-O-monophosphate Sodium Salt formation per 5 x10^5 cells at 1 umol/L after 3 hrs by UPLC-MS/MS analysis", "assay_type": "ADME, cell-based", "conditions": "1 µM"}, "Adenosine kinase [9]": {"target": "T1, Adenosine kinase", "assay": "Drug metabolism in human BJ cells assessed as ADK-mediated 4-(Methylsulfanyl)-8-(beta-D-ribofuranosyl)-8H-thieno[2, 3:4,5]-pyrrolo[2,3-d]pyrimidine-5-O-monophosphate Sodium Salt formation per 5 x10^5 cells at 10 umol/L after 1 hr by UPLC-MS/MS analysis", "assay_type": "ADME, cell-based", "conditions": "10 µM"}, "Adenosine kinase [10]": {"target": "T1, Adenosine kinase", "assay": "Drug metabolism in human HCT116 cells assessed as ADK-mediated 4-(Methylsulfanyl)-8-(beta-D-ribofuranosyl)-8H-thieno[2, 3:4,5]-pyrrolo[2,3-d]pyrimidine-5-O-monophosphate Sodium Salt formation per 5 x10^5 cells at 10 umol/L after 1 hr by UPLC-MS/MS analysis", "assay_type": "ADME, cell-based", "conditions": "10 µM"}, "Adenosine kinase [11]": {"target": "T1, Adenosine kinase", "assay": "Drug metabolism in human BJ cells assessed as ADK-mediated 4-(Methylsulfanyl)-8-(beta-D-ribofuranosyl)-8H-thieno[2, 3:4,5]-pyrrolo[2,3-d]pyrimidine-5-O-monophosphate Sodium Salt formation per 5 x10^5 cells at 10 umol/L after 3 hrs by UPLC-MS/MS analysis", "assay_type": "ADME, cell-based", "conditions": "10 µM"}, "Adenosine kinase [12]": {"target": "T1, Adenosine kinase", "assay": "Drug metabolism in human HCT116 cells assessed as ADK-mediated 4-(Methylsulfanyl)-8-(beta-D-ribofuranosyl)-8H-thieno[2, 3:4,5]-pyrrolo[2,3-d]pyrimidine-5-O-monophosphate Sodium Salt formation per 5 x10^5 cells at 10 umol/L after 3 hrs by UPLC-MS/MS analysis", "assay_type": "ADME, cell-based", "conditions": "10 µM"}, "Adenosine kinase [13]": {"target": "T1, Adenosine kinase", "assay": "Drug level in human BJ cells assessed as ADK-mediated compound formation treated with 4-(Methylsulfanyl)-8-(beta-D-ribofuranosyl)-8H-thieno[2',3':4,5]-pyrrolo[2,3-d]pyrimidine at 1 umol/L after 1 hr by UPLC-MS/MS analysis", "assay_type": "ADME, cell-based"}, "Adenosine kinase [14]": {"target": "T1, Adenosine kinase", "assay": "Drug level in human BJ cells assessed as ADK-mediated compound formation treated with 4-(Methylsulfanyl)-8-(beta-D-ribofuranosyl)-8H-thieno[2',3':4,5]-pyrrolo[2,3-d]pyrimidine at 1 umol/L after 3 hrs by UPLC-MS/MS analysis", "assay_type": "ADME, cell-based"}, "Adenosine kinase [15]": {"target": "T1, Adenosine kinase", "assay": "Drug level in human BJ cells assessed as ADK-mediated compound formation treated with 4-(Methylsulfanyl)-8-(beta-D-ribofuranosyl)-8H-thieno[2',3':4,5]-pyrrolo[2,3-d]pyrimidine at 10 umol/L after 1 hr by UPLC-MS/MS analysis", "assay_type": "ADME, cell-based"}, "Adenosine kinase [16]": {"target": "T1, Adenosine kinase", "assay": "Drug level in human BJ cells assessed as ADK-mediated compound formation treated with 4-(Methylsulfanyl)-8-(beta-D-ribofuranosyl)-8H-thieno[2',3':4,5]-pyrrolo[2,3-d]pyrimidine at 10 umol/L after 3 hrs by UPLC-MS/MS analysis", "assay_type": "ADME, cell-based"}, "Adenosine kinase [17]": {"target": "T1, Adenosine kinase", "assay": "Drug level in human HCT116 cells assessed as ADK-mediated compound formation treated with 4-(Methylsulfanyl)-8-(beta-D-ribofuranosyl)-8H-thieno[2',3':4,5]-pyrrolo[2,3-d]pyrimidine at 1 umol/L after 1 hr by UPLC-MS/MS analysis", "assay_type": "ADME, cell-based"}, "Adenosine kinase [18]": {"target": "T1, Adenosine kinase", "assay": "Drug level in human HCT116 cells assessed as ADK-mediated compound formation treated with 4-(Methylsulfanyl)-8-(beta-D-ribofuranosyl)-8H-thieno[2',3':4,5]-pyrrolo[2,3-d]pyrimidine at 1 umol/L after 3 hrs by UPLC-MS/MS analysis", "assay_type": "ADME, cell-based"}, "Adenosine kinase [19]": {"target": "T1, Adenosine kinase", "assay": "Drug level in human HCT116 cells assessed as ADK-mediated compound formation treated with 4-(Methylsulfanyl)-8-(beta-D-ribofuranosyl)-8H-thieno[2',3':4,5]-pyrrolo[2,3-d]pyrimidine at 10 umol/L after 1 hr by UPLC-MS/MS analysis", "assay_type": "ADME, cell-based"}, "Adenosine kinase [20]": {"target": "T1, Adenosine kinase", "assay": "Drug level in human HCT116 cells assessed as ADK-mediated compound formation treated with 4-(Methylsulfanyl)-8-(beta-D-ribofuranosyl)-8H-thieno[2',3':4,5]-pyrrolo[2,3-d]pyrimidine at 10 umol/L after 3 hrs by UPLC-MS/MS analysis", "assay_type": "ADME, cell-based"}, "Adenosine kinase [21]": {"target": "T1, Adenosine kinase", "assay": "Drug level assessed as human ADK-mediated compound formation treated with 4-(Methylsulfanyl)-8-(beta-D-ribofuranosyl)-8H-thieno[2',3':4,5]-pyrrolo[2,3-d]pyrimidine at 50 uM after 30 mins by HPLC analysis", "assay_type": "ADME", "conditions": "0.5 h"}, "CCRF-CEM": {"test_system": "CCRF-CEM", "assay": "Cytotoxicity against human CCRF-CEM cells assessed as cell growth inhibition after 72 hrs by MTS assay"}},
  "data": [
    {"compound": "CSc1ncnc2c1c1sccc1n2[C@@H]1O[C@H](COP(=O)([O-])O)[C@@H](O)[C@H]1O.[Na+]", "values": [
      {"measurement": "IC50", "setting": "BJ", "value": 640, "unit": "nM"},
      {"measurement": "IC50", "setting": "MRC5", "value": "> 50000", "unit": "nM"},
      {"measurement": "IC50", "setting": "[1]", "value": 47600, "unit": "nM"},
      {"measurement": "IC50", "setting": "HCT-116 [2]", "value": 110, "unit": "nM"},
      {"measurement": "IC50", "setting": "HCT-116 [3]", "value": 130, "unit": "nM"},
      {"measurement": "IC50", "setting": "K562", "value": 390, "unit": "nM"},
      {"measurement": "IC50", "setting": "[4]", "value": "> 50000", "unit": "nM"},
      {"measurement": "IC50", "setting": "U2OS", "value": 9890, "unit": "nM"},
      {"measurement": "IC50", "setting": "HL-60", "value": 340, "unit": "nM"},
      {"measurement": "IC50", "setting": "HepG2", "value": 540, "unit": "nM"},
      {"measurement": "IC50", "setting": "HeLa S3", "value": 9610, "unit": "nM"},
      {"measurement": "IC50", "setting": "A549", "value": "> 50000", "unit": "nM"},
      {"measurement": "Drug metabolism", "setting": "Adenosine kinase [5]", "value": 19751.3, "unit": "pmol"},
      {"measurement": "Drug metabolism", "setting": "Adenosine kinase [6]", "value": 4124, "unit": "pmol"},
      {"measurement": "Drug metabolism", "setting": "Adenosine kinase [7]", "value": 27253.4, "unit": "pmol"},
      {"measurement": "Drug metabolism", "setting": "Adenosine kinase [8]", "value": 5737.8, "unit": "pmol"},
      {"measurement": "Drug metabolism", "setting": "Adenosine kinase [9]", "value": 62703.9, "unit": "pmol"},
      {"measurement": "Drug metabolism", "setting": "Adenosine kinase [10]", "value": 6108.2, "unit": "pmol"},
      {"measurement": "Drug metabolism", "setting": "Adenosine kinase [11]", "value": 65894.4, "unit": "pmol"},
      {"measurement": "Drug metabolism", "setting": "Adenosine kinase [12]", "value": 15246.3, "unit": "pmol"},
      {"measurement": "Drug metabolism", "setting": "Adenosine kinase [13]", "value": "Metabolite_Detected"},
      {"measurement": "Drug metabolism", "setting": "Adenosine kinase [14]", "value": "Metabolite_Detected"},
      {"measurement": "Drug metabolism", "setting": "Adenosine kinase [15]", "value": "Metabolite_Detected"},
      {"measurement": "Drug metabolism", "setting": "Adenosine kinase [16]", "value": "Metabolite_Detected"},
      {"measurement": "Drug metabolism", "setting": "Adenosine kinase [17]", "value": "Metabolite_Detected"},
      {"measurement": "Drug metabolism", "setting": "Adenosine kinase [18]", "value": "Metabolite_Detected"},
      {"measurement": "Drug metabolism", "setting": "Adenosine kinase [19]", "value": "Metabolite_Detected"},
      {"measurement": "Drug metabolism", "setting": "Adenosine kinase [20]", "value": "Metabolite_Detected"},
      {"measurement": "Drug metabolism", "setting": "Adenosine kinase [21]", "value": "Metabolite_Detected"},
      {"measurement": "IC50", "setting": "CCRF-CEM", "value": 200, "unit": "nM"}
    ]}
  ]
}
